Measurements as given in ChEMBL document CHEMBL1124636, “3,4-Dihydro-2H-1-benzopyran-2-carboxylic acids and related compounds as leukotriene antagonists” (J Med Chem, 1989).
Active and inactive are the calls of the source. The rule behind the calls is not given here.

Experiments:
[1] = biological target: T1, Cysteinyl leukotriene receptor 1 (Cavia porcellus) (UniProt Q2NNR5); assay: (§1) Inhibition of leukotriene D4 induced bronchoconstriction in anesthetized guinea pigs after intravenous administration at a dose of 1 mg/kg; assay type: organism-based; set-up: dose 1 mg/kg
T1 sequence (whole entry): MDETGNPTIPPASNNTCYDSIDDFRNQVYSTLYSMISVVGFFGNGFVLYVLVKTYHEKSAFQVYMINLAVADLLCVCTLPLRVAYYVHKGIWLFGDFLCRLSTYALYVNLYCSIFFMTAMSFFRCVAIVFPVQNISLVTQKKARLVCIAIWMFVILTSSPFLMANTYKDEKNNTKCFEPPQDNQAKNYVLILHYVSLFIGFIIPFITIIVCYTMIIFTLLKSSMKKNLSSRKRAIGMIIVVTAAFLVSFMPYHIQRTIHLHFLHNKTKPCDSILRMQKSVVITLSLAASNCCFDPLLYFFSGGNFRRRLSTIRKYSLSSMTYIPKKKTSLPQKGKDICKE

[2] = biological target: T1, Cysteinyl leukotriene receptor 1 (Cavia porcellus); assay: Inhibitory activity of compound to block binding of radiolabeled leukotriene D4 to receptor sites in homogenized guinea pig lung at 10 uM
Procedure, shortened: (§2)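 Lung from male Hartley guinea pigs (400–500 g), homogenized in sucrose/Tris pH 7.5 with protease inhibitors; 30000g membrane pellet in 10 mM PIPES pH 7.5, 50 mM NaCl. Binding: Tyrode, 0.1% BSA, 1 mM glycine, 1 mM cysteine, 3.5 nM [3H]LTD4, 100–200 µg protein, 20 °C, 30 min; glass-fiber filtration. Nonspecific with 10^-6 M LTD4. Triplicate screen at 10 µM; IC50 by linear regression.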

Cavia porcellus [3] = assay: as §1; assay type: functional
[4] = tested on: Cysteinyl leukotriene receptor (Cavia porcellus); assay: Inhibitory activity to block binding of [3H]leukotriene D4 to LTD4 receptor sites in homogenized guinea pig lung at 10 uM
[5] = biological target: T1, Cysteinyl leukotriene receptor 1 (Cavia porcellus); assay: Inhibitory activity of compound to block binding of [3H]leukotriene D4 to Cysteinyl L-Cysteinyl leukotriene D4 receptor sites in homogenized guinea pig lung at 10 uM; procedure, shortened: as §2
[6] = biological target: T2, Cysteinyl leukotriene receptor 1 (Cavia porcellus, UniProt Q2NNR5); assay: Inhibitory activity of compound to block binding of [3H]leukotriene D4 to Cysteinyl leukotriene D4 receptor sites in homogenized guinea pig lung; procedure, shortened: as §2
T2 sequence (Q2NNR5 whole entry): T1 sequence (whole entry)

Cavia porcellus [7] = assay: (§3) Inhibition of leukotriene D4 induced bronchoconstriction in anesthetized guinea pigs after aerosol administration as 1% solution; assay type: functional, organism-based
Procedure, shortened: (§4)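 Guinea pigs given propranolol 0.1 mg/kg iv 5 min before 5-min ultrasonic nebulizer exposure to aqueous, NaOH-neutralized drug (% w/v) or distilled water, breathing spontaneously. LTD4 50 µg/kg iv 30 s after exposure; tracheal pressure change.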

Cavia porcellus [8] = assay: as §3; assay type: functional; procedure, shortened: as §4
Cavia porcellus [9] = species: Cavia porcellus; assay: Activity against histamine induced bronchoconstriction in guinea pig, no significant inhibition at concentration of 1% by aerosol; NA means inactive; assay type: functional, organism-based
Cavia porcellus [10] = assay: Activity against histamine induced bronchoconstriction in guinea pig, no significant inhibition when compound dose (10 mg/kg) given intravenously; NA means inactive; assay type: functional, organism-based
Cavia porcellus [11] = species: Cavia porcellus; assay: Activity against platelet activating factor in guinea pig, no significant inhibition at concentration of 1% by aerosol; NA means inactive; assay type: functional, organism-based
Cavia porcellus [12] = assay: Activity against platelet activating factor in guinea pig, no significant inhibition when compound dose (10 mg/kg) given intravenously; NA means inactive; assay type: functional, organism-based
Cavia porcellus [13] = assay: (§5) Inhibition of leukotriene D4 induced bronchoconstriction in anesthetized guinea pigs after intravenous administration at a dose of 10 mg/kg; assay type: functional
Procedure, shortened: (§6)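 Male Hartley guinea pigs, 400–600 g, urethane 2 g/kg ip, jugular cannula, propranolol 0.1 mg/kg iv 5 min before challenge, succinylcholine 1.2 mg/kg iv, ventilated. Vehicle or drug iv 30 s before LTD4 25 µg/kg iv; tracheal pressure change.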

Cavia porcellus [14] = assay: In vivo guinea pig bronchoconstriction against leukotriene C4 when administered a compound dose (mg/kg) intravenously; assay type: functional; conditions: Lung, iv, read-out: ID50 (the source's name)
Cavia porcellus [15] = assay: In vivo guinea pig bronchoconstriction against leukotriene D4 when administered a compound dose (mg/kg) intravenously; assay type: functional; conditions: Lung, iv, read-out: ID50 (the source's name); procedure, shortened: as §6
Cavia porcellus [16] = assay: In vivo guinea pig bronchoconstriction against leukotriene E4 when administered a compound dose(mg/kg) intravenously; assay type: functional; conditions: Lung, iv, read-out: ID50 (the source's name)
Cavia porcellus [17] = assay: Duration of action of leukotriene D4 as time for inhibition to decrease to 40%, compound was administered at a concentration 1%, for 5 min by aerosol; assay type: functional
Procedure, shortened: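 Aerosol guinea pig bronchoconstriction with LTD4 challenge; drug given as 1% nebulized solution for 5 min. Duration taken as time for inhibition to fall to 40%.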

Cavia porcellus [18] = assay: Duration of action of leukotriene D4 as time for inhibition to decrease to 40%, compound was administered at a dose of 10 mg/kg; assay type: functional
Procedure, shortened: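 Intravenous guinea pig bronchoconstriction with LTD4 challenge; drug 10 mg/kg iv. Duration taken as time for inhibition to fall to 40%.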

Cavia porcellus [19] = assay: Duration of action of leukotriene E4 as time for inhibition to decrease to 40%, compound administered at a concentration of 1%,for 5 min by aerosol; assay type: functional
Procedure, shortened: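 Aerosol guinea pig bronchoconstriction with LTE4 challenge; drug given as 1% nebulized solution for 5 min. Duration taken as time for inhibition to fall to 40%.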

Cavia porcellus [20] = assay: Duration of action of leukotriene E4 as time for inhibition to decrease to 40%, compound was administered at a dose of 10 mg/kg; assay type: functional
Procedure, shortened: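 Intravenous guinea pig bronchoconstriction with LTE4 challenge; drug 10 mg/kg iv. Duration taken as time for inhibition to fall to 40%.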

Cavia porcellus [21] = assay: Time taken for inhibition of antigen induced bronchoconstriction in guinea pig to decrease to 40%, compound was administered at a concentration of 1%, for 5 min by aerosol; assay type: functional
Procedure, shortened: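 Aerosol guinea pig bronchoconstriction with antigen challenge; drug given as 1% nebulized solution for 5 min. Duration taken as time for inhibition to fall to 40%.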

Cavia porcellus [22] = assay: Inhibition of leukotriene D4 induced bronchoconstriction in anesthetized guinea pigs after intravenous administration; assay type: functional; conditions: read-out: ID50 (the source's name); procedure, shortened: as §6
Cavia porcellus [23] = species: Cavia porcellus; assay: Inhibitory activity to inhibit antigen induced bronchoconstriction in guinea pig; assay type: functional
Cavia porcellus [24] = species: Cavia porcellus; assay: In vitro activity to inhibit leukotriene D4 induced contraction of guinea pig trachea; assay type: functional; conditions: read-out: pA2 (converted)
Procedure, shortened: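 Guinea pig tracheal smooth muscle contracted by LTD4; pA2 and Schild slope reported.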

[25] = biological target: Dual specificity calcium/calmodulin-dependent 3',5'-cyclic nucleotide phosphodiesterase 1A (Bos taurus, UniProt P14100); assay: Inhibition of bovine heart Phosphodiesterase 1A
Dual specificity calcium/calmodulin-dependent 3',5'-cyclic nucleotide phosphodiesterase 1A, sequence (P14100 whole entry): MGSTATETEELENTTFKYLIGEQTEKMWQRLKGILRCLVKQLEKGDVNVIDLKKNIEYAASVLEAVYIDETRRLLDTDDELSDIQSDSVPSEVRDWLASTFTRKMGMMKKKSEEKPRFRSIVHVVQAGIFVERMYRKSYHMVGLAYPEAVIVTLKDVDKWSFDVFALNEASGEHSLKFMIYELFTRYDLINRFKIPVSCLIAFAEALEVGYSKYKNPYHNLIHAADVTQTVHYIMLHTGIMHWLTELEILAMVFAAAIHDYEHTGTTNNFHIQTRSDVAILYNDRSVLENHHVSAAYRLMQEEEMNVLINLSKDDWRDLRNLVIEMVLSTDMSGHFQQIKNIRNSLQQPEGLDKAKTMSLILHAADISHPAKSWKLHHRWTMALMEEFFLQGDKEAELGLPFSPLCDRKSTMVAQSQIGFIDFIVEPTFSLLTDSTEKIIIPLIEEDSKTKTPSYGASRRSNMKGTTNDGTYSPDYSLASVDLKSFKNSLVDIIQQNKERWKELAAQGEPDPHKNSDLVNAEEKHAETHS

Rattus norvegicus [26] = species: Rattus norvegicus; assay: Inhibitory activity to inhibit Inophore-induced arachidonic acid metabolism (inhibition of LTB4 formation) in rat; assay type: functional, organism-based
Procedure, shortened: (§7)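 Rat peritoneal macrophages adhered 90 min at 37 °C, labeled with [14C]arachidonic acid 90 min, washed. Compound 30 min at 37 °C, then A23187 0.5 µM for 20 min. LTB4 and PGE2 in medium by radioimmunoassay.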

[27] = Inhibitory activity to inhibit Inophore-induced arachidonic acid metabolism (inhibition of PGE-2 formation) in rat; assay type: functional; procedure, shortened: as §7
Cavia porcellus [28] = species: Cavia porcellus; assay: In vitro activity to inhibit SRS-A induced contraction of guinea pig ileum
[29] = biological target: T1, Cysteinyl leukotriene receptor 1 (Cavia porcellus); assay: as §3; conditions: concentration not given here; procedure, shortened: as §4
[30] = biological target: T1, Cysteinyl leukotriene receptor 1 (Cavia porcellus); assay: as §5; assay type: organism-based; set-up: dose 10 mg/kg; procedure, shortened: as §6
[31] = biological target: T1, Cysteinyl leukotriene receptor 1 (Cavia porcellus); assay: Inhibitory activity of compound to block binding of radiolabeled Cysteinyl leukotriene D4 receptor sites in homogenized guinea pig lung at 10 uM; procedure, shortened: as §2
Rattus norvegicus [32] = species: Rattus norvegicus; assay: Inhibitory activity to inhibit Inophore-induced arachidonic acid metabolism (inhibition of LTB4 formation) in rat; Inactive = no significant inhibition at a concentration of 100 uM; assay type: functional, organism-based; procedure, shortened: as §7
[33] = tested on: Cysteinyl leukotriene receptor 1 (Cavia porcellus); assay: Inhibitory activity of compound to block binding of radiolabeled Cysteinyl leukotriene D4 receptor sites in homogenized guinea pig lung at 10 uM

CCCc1c(OCCCCCOc2cc3c(cc2C(C)=O)CCC(C(=O)O)O3)ccc(C=O)c1O (stereo unspecified)
inhibition [1]: 0%
inhibition [2]: 0%

CCCc1c(OCCCCCOc2cc3c(cc2C(C)=O)CCC(c2nnn[nH]2)O3)ccc(C(C)=O)c1O (stereo unspecified)
inhibition in vivo at 1 mg/kg (Cavia porcellus [3]): 0%
inhibition [4]: 60%

CCCc1c(OCCCCCOc2cc3c(cc2C(C)=O)CCC(C(=O)O)O3)ccc(C(C)=O)c1O (stereo unspecified) [ABLUKAST]
inhibition [5]: 70%
IC50 [6]: 4 µM
IC50 (Cavia porcellus [7]): 0.007 % conc
Inhibition (Cavia porcellus [8]): 89%
inhibition (Cavia porcellus [9]): inactive
inhibition (Cavia porcellus [10]): inactive
inhibition (Cavia porcellus [11]): inactive
inhibition (Cavia porcellus [12]): inactive
inhibition in vivo at 10 mg/kg (Cavia porcellus [13]): 93%
ED50 (Cavia porcellus [14]): 3 mg/kg
ED50 (Cavia porcellus [15]): 5 mg/kg
ED50 (Cavia porcellus [16]): 1 mg/kg
Duration (Cavia porcellus [17]): 150 min
Duration (Cavia porcellus [18]): 40 min
Duration (Cavia porcellus [19]): 90 min
Duration (Cavia porcellus [20]): 40 min
Duration (Cavia porcellus [21]): 250 min
ED50 (Cavia porcellus [22]): 5 mg/kg
Inhibition (Cavia porcellus [23]): 0.027%
Kb (Cavia porcellus [24]): 0.251 µM
IC50 [25]: 36 µM
IC50 (Rattus norvegicus [26]): 4 µM
IC50 [27]: 7 µM
IC50 (Cavia porcellus [28]): 0.06 µM

CCCCCCCCCCCCc1ccccc1C(SCCC(=O)O)SCCC(=O)O
inhibition [29]: 39%
inhibition [30]: 29%
inhibition [31]: 24%

O=C(O)c1ccc(OCCn2ccnc2)cc1 [DAZOXIBEN]
IC50 (Rattus norvegicus [32]): Not Active
IC50 [27]: 10 µM

CCCc1c(OCCCCCCCOc2cc3c(cc2C(C)=O)CCC(C(=O)O)O3)ccc(C(C)=O)c1O (stereo unspecified)
inhibition [2]: 39%
Inhibition (Cavia porcellus [8]): 44%
inhibition [33]: 39%
